The values below come from PubChem BioAssay.

Activity calls are given as the source filed them.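 How the source made its calls, unless noted: active means fluorescence slope after compound addition differing from the mean of all tested samples at 99.7% confidence, mostly higher but some lower; inactive means the rest.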

A short description of test [1]: inhibitors of TNFa-induced NFkB p65 translocation, primary screen, imaging, HUVEC, MLSMR starter and 10KST1 sets (AID 438;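 active means inhibition above 20% together with a positive visual image hit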;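 further: compound added about 3h40 before a 20 min TNFalpha stimulation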;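 on inhibition: signal is the nuclear over cytoplasmic p65 intensity ratio per well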). Conditions: HUVEC TNFa-induced p65 nuclear translocation; cell count: measured here: nuclei count (cytotoxicity indicator), at 2.08 µM unless noted; inhibition: at 2 µM, stronger effect = higher value unless noted.
A short description of test [2]: inhibitors of mutant huntingtin aggregation, primary screen, imaging, exon1htt(103Q)mCFP cells, high-content imaging (AID 483;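 active means visual image review flags a hit and inhibition of aggregation exceeds 20%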;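 further: compound exposure lasted 3 days before fixation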;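 on nuclei count: percent of the per-plate median nuclei count of sample wells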). Conditions: exon1htt(103Q)mCFP cell line, aggregate imaging, at 2 µM; inhibition of aggregation: stronger effect = higher value; nuclei count: measured here: cell count, toxicity.
Test [3] can be described thus: inhibitors of E-selectin induction by TNFa, primary screen, imaging, HUVEC, immunofluorescence, MLSMR starter and 10KST1 sets (AID 487;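 active means visually confirmed hit in the image check and inhibition above 20%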;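 on inhibition: signal is fraction of cell area covered by stained E-selectin grains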;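 on nuclei count: 100% = median nuclei count of all wells on the same plate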). To be noted: HUVEC TNFalpha-induced E-selectin immunofluorescence imaging, at 2 µM; inhibition: stronger effect = higher value; nuclei count: measured here: cell number, toxicity.
Test [4] concerns the target Voltage-gated potassium channel subunit beta-2 (Rattus norvegicus) (UniProt P62483). Nature of the test: KvBeta enzyme negative modulators, primary screen, biochemical, NADPH fluorescence (AID 622;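 active means fluorescence slope higher than the sample average by over 3 SD, cut at about -0.22 in these data, passing the limit was not always enough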;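 further: slope of raw intensity against log time taken from 70 to 1610 s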). Conditions: recombinant KvBeta, 4-cyanobenzaldehyde reduction, at 10 µM, stronger effect = higher value.
Test [5] shares this target. Nature of the test: KvBeta positive modulators, primary screen, biochemical, NADPH fluorescence (AID 623;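 active means NADPH fluorescence slope more negative than the mean of all samples by about 3 SD, 99.7% confidence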;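 further: fluorescence intensity change per second fitted from 20 to 320 s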). To be noted: Recombinant KvBeta, NADPH fluorescence decrease slope, 10 min; at 10 µM; stronger effect = lower value.
Test [6] deals with Muscarinic acetylcholine receptor M4 (Homo sapiens) (UniProt P08173). In words: compounds altering M4/GIRK thallium flux, either direction, primary screen, M4 allosteric agonist project, cell-based, HEK293 M4/GIRK, BTC-AM (AID 625).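 Further: thallium influx through GIRK channels coupled to M4 in HEK293 cells with BTC-AM dye.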 To be noted: at 10 µM, actives lie on both sides. Put shortly:
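assay system = HEK293 cells with M4 receptor and GIRK channels | medium = pH 7.3 thallium assay buffer | doses = 10 µM final, single point | timing = cells overnight at 37 °C, BTC-AM loading 1 h, reads 2 min total | signal = BTC-AM fluorescence, 1 Hz kinetic reads | read-out = post-addition slope, 15–24 s, of baseline-normalized fluorescence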

The nature of test [7]: inhibitors of Sendai virus-induced IRF3 signaling, primary screen, TLR/RLR signaling modifier project, cell-based, Sendai virus stimulus, luciferase, 10K MLSCN set (AID 602276;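 active means inhibition at or above 50% at 10 µM; inactive means inhibition below 50%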;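 further: firefly luciferase from ISG56 promoter only with Renilla not read in this screen; 0% = Sendai virus plus DMSO and 100% = medium plus DMSO without virus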). Conditions: HEK293 RL24 IRF3 luciferase reporter, at 10 µM, stronger effect = higher value. (A reporter such as luciferase makes a cellular process visible.)
A short description of test [8]: inhibitors of poly I:C-induced TLR3 signaling, primary screen, cell-based, poly I:C stimulus, luciferase, 10K MLSCN set (AID 602277;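 active means inhibition of the reporter signal at or above 50%; inactive means inhibition below 50%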). Conditions: HEK293-TLR3 RL24 IRF3 luciferase reporter, at 10 µM, stronger effect = higher value.
Test [9] in a line: inhibitors of Chlamydomonas gravitaxis, primary screen, whole organism, Chlamydomonas reinhardtii, WT vs cilia-less mutant, absorbance, 96-well (AID 463189;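 active means inhibition at or above 50% relative to wild type and mutant plate controls; inactive means inhibition below 50%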;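 further: 0% = wild type cc124 cells in DMSO and 100% = ciliumless bld1 mutant cells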). Conditions: OD600 absorbance, 2 days, at 10 µM, stronger effect = higher value.

Sequence of Muscarinic acetylcholine receptor M4 (Homo sapiens) (P08173 whole entry, looked up): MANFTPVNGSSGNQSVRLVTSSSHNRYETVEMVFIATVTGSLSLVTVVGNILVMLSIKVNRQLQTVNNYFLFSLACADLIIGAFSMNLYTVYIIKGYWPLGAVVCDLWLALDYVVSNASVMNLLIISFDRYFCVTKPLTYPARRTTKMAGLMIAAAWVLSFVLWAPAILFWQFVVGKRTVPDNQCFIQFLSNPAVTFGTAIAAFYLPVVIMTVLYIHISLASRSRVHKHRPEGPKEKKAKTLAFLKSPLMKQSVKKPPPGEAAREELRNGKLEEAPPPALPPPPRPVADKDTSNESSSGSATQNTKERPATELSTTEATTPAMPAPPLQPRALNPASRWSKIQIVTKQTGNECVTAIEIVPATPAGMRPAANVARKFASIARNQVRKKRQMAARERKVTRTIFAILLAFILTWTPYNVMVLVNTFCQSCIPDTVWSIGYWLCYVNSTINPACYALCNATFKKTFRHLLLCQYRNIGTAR
Sequence of Voltage-gated potassium channel subunit beta-2 (Rattus norvegicus) (P62483 whole entry, looked up): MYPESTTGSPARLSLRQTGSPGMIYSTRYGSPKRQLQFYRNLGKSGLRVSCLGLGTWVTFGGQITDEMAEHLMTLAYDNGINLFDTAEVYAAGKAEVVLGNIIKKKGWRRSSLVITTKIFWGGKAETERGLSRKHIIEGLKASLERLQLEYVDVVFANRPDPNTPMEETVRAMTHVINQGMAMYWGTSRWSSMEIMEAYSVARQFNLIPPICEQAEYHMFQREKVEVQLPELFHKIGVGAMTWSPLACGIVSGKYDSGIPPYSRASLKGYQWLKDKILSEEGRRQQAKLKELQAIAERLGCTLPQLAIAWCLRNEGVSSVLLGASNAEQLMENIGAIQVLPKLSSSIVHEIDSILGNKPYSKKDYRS

Consider `NC(=O)CSP(=O)(c1ccccc1)c1ccccc1`, for which, in [1], the cell count stood at 427. Also, the inhibition (in general, the relative decrease from the control value, in per cent) in test [1] was -3.5% (inactive); in test [3], -31.5% (inactive); in test [7], 6.33% (inactive); in [8], 18.3% (inactive). Besides, the inhibition of aggregation in [2] was 4.2% (inactive). The values for the nuclei count in test [2] and in test [3] were 110% and 105%, respectively. Moreover, the fluorescence slope in test [4] is -0.541 (inactive); in [6], 0.00487 (inactive). For the same compound, the NADPH fluorescence slope in [5] was -3.8e-05 (inactive).

In test [1], `O=C(Cc1ccccc1)OC(COCc1ccccc1)CN1CCOCC1` (stereo unspecified) yielded a cell count of 314. For the same compound, the inhibition in test [1] is -7.8% (inactive); in test [3], -56.9% (inactive); in test [7], 2.92% (inactive); in test [8], 10.1% (inactive). Besides, the inhibition of aggregation in test [2] is -19.1% (inactive). The nuclei count worked out at 77.8% in [2] and 117% in [3]. For the same compound, the values for the fluorescence slope in [4] and in test [6] were -0.37 (inactive) and 0.00718 (inactive), respectively. Further, the NADPH fluorescence slope in [5] was 2.9e-05 (inactive).

Take `O=C(CN1C(=O)CN=C(c2ccccc2)c2ccccc21)NCc1ccco1`: the cell count in test [1] worked out at 519. Also, the inhibition was -2.9% (inactive) in test [1], -66.7% (inactive) in test [3], -12.7% (inactive) in test [7] and -12.1% (inactive) in test [8]. In test [2], the inhibition of aggregation was -13.4% (inactive). For the same compound, the values for the nuclei count in [2] and in test [3] were 99.4% and 142%, respectively. The fluorescence slope is -0.571 (inactive) in test [4] and 0.00595 (inactive) in [6]. Also, the NADPH fluorescence slope in [5] was -6.4e-05 (inactive).

Compound `O=C(C1CCCN(S(=O)(=O)c2cccc3nsnc23)C1)N1CCC2(CC1)OCCO2` (stereo unspecified) had a cell count in [1] of 815. The inhibition in [1] was -0.7% (inactive); in test [3], -154% (inactive); in test [7], 16.9% (inactive); in [8], 1.28% (inactive). In addition, the inhibition of aggregation in [2] is 10.6% (inactive). Further, the nuclei count in test [2] worked out at 96.6%; in [3], 125%. In addition, the fluorescence slope is -0.322 (inactive) in [4] and 0.00517 (inactive) in test [6]. The NADPH fluorescence slope in [5] is -2.9e-05 (inactive).

As for `CSc1ccc(C(=O)C(C)(C)N2CCOCC2)cc1`, the cell count in [1] amounted to 401. For the same compound, the inhibition in test [1] is -5.2% (inactive); in test [3], -65.3% (inactive); in [7], 14.9% (inactive); in test [8], 2.25% (inactive). Besides, the inhibition of aggregation in [2] was -13.1% (inactive). The nuclei count in test [2] stood at 102%; in test [3], 105%. In addition, the fluorescence slope is -0.577 (inactive) in test [4] and 0.00392 (inactive) in test [6]. The NADPH fluorescence slope in [5] was -4.3e-05 (inactive).

In test [1], `COC(=O)c1c(C)n(Cc2ccc3c(c2)OCO3)c2ccc(O)cc12` came in with a cell count of 598. For the same compound, the inhibition in [1] was 2.2% (inactive); in test [3], 30.8% (inactive); in test [7], -0.687% (inactive); in test [8] it was -6.04% (inactive). The inhibition of aggregation in test [2] was -6.7% (inactive). The results for the nuclei count in test [2] and in test [3] were 109% and 90.3%, respectively. Besides, the results for the fluorescence slope in test [4] and in test [6] were -0.528 (inactive) and 0.0049 (inactive), respectively. Further, the NADPH fluorescence slope in test [5] was -1.6e-05 (inactive).

Regarding `CCOC(=O)C(O)(c1ccc(N(CC)C(=O)OC)cc1)C(F)(F)F` (stereo unspecified), in [1], the cell count amounted to 614. The inhibition in [1] was -6.1% (inactive); in test [3] it was -140% (inactive); in test [7], 13.7% (inactive); in [8], 13.7% (inactive). In [2], the inhibition of aggregation was -9.5% (inactive). Further, the figures for the nuclei count in [2] and in test [3] were 91.2% and 111%, respectively. In addition, the fluorescence slope in test [4] is -0.425 (inactive); in [6], 0.00401 (inactive). For the same compound, the NADPH fluorescence slope in [5] is -0.000455 (inactive).

Turning to `O=C1CCCN1CC#CCN1CCCC1`, the inhibition in [9] is 7.02% (inactive).

For `Cc1cccc(-n2c(-c3ccco3)nc3ccccc3c2=O)n1`, the cell count in test [1] is 344. The inhibition is -2.8% (inactive) in test [1], 20.8% (inactive) in test [3], -11.4% (inactive) in test [7] and -10.7% (inactive) in test [8]. The inhibition of aggregation in [2] is 3.4% (inactive). Further, the figures for the nuclei count in test [2] and in test [3] were 97.9% and 83.8%, respectively. The fluorescence slope in test [4] is -0.368 (inactive); in test [6], 0.00556 (inactive). In addition, the NADPH fluorescence slope in test [5] was 7.6e-06 (inactive).

In test [1], `Cn1c(O)c(C=NCc2ccco2)c(=O)n(C)c1=O` displayed a cell count of 327. Also, the inhibition in [1] is -3.8% (inactive); in test [3] it was -150% (inactive); in [7], 22.6% (inactive); in test [8] it was 14.6% (inactive). For the same compound, the inhibition of aggregation in [2] is -8.5% (inactive). Also, the nuclei count in [2] is 109%; in test [3], 118%. Besides, the fluorescence slope in test [4] is -0.557 (inactive); in test [6] it was 0.00416 (inactive). Further, the NADPH fluorescence slope in test [5] was 3.2e-06 (inactive).

In test [1], `COc1cc(/C=N/n2cnnc2)ccc1OC(=O)N(C)C` displayed a cell count of 615. Further, the inhibition in test [1] is -19.9% (inactive); in [3], -3.5% (inactive); in [7] it was 13% (inactive); in test [8] it was 20.9% (inactive). For the same compound, in test [2], the inhibition of aggregation was -14.7% (inactive). Further, the values for the nuclei count in [2] and in test [3] were 114% and 98.1%, respectively. Further, the figures for the fluorescence slope in [4] and in [6] were -0.436 (inactive) and 0.0081 (inactive), respectively. Also, the NADPH fluorescence slope in [5] was 3.1e-05 (inactive).
